A short description of one data set: PAMPA. Format: in vitro ADME. The conditions noted are these: for Papp at 5 h, 500 µM: pH 7.4. Background: In PAMPA a lipid-coated filter parts donor from acceptor wells.
The subject of another data set is C. albicans. In words: Antifungal MIC, liquid growth inhibition. In kind it is cell-based. The conditions noted are these: Candida albicans, 24 h, read-out: Antifungal activity, MIC90. A digest of the protocol:
(§1)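 Clinical isolates from patient specimens, one isolate per patient. Yeasts were grown in YPD at 37 °C for 16 h with 150 rpm shaking, then subcultured to OD 0.3. Inoculum was set to 0.5 McFarland and diluted 1:500 in RPMI 1640 […]. CLSI broth microdilution used final compound concentrations of 256–0.125 µg/mL. MIC90 is the concentration inhibiting 90% of the strains tested per species.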

In another data set the test system is C. neoformans. Kind of data set: Antifungal MIC, liquid growth inhibition. The settings on record: Cryptococcus neoformans, 24 h, read-out: Antifungal activity, MIC90. In kind it is cell-based. In outline:
as §1

A further data set concerns C. tropicalis. Kind of data set: Antifungal MIC, liquid growth inhibition. The conditions noted are these: Candida tropicalis, 24 h, read-out: Antifungal activity, MIC90. In kind it is cell-based. A digest of the protocol: as §1

SMILES strings stand for the structures. ≈ marks a conversion by molar mass, not a printed value.

One may read the Papp as a coefficient for how fast a substance crosses the barrier. A high value points to ready permeation. In the data set “PAMPA”, `O=C(N[C@H](CO)[C@H](O)c1ccc([N+](=O)[O-])cc1)C(Cl)Cl` [Chloramphenicol] showed a Papp at 5 h, 500 µM of 0.3 ×10⁻⁶ cm/s.

In turn, `Cn1c(=O)c2c(ncn2C)n(C)c1=O` [Caffeine] returned an apparent permeability coefficient (Papp) at 5 h, 500 µM in the data set “PAMPA” of 1.84 ×10⁻⁶ cm/s. The compound further returned a Membrane retention in the data set “PAMPA” (phosphatidylcholine in dodecane, pH 7.4, 5 h, r.t.) of 3.2%.

What is called MIC90 is an inhibitory concentration at the 90% level, which refers to growth in some studies and to a panel of isolates in others. With `OC(Cn1cncn1)(Cn1cncn1)c1ccc(F)cc1F` [F, Fluconazole], the MIC90 in the data set on C. albicans, in the data set with C. neoformans and in the data set on C. tropicalis was 2 µg/mL (≈ 6.53 µM) in each case.

Source of the values: publication PMC8830944 (Molecular Diversity, 2022).
